Measured values from different studies.
Protocols differ between the studies behind these lines.
Cell line: HeLa
Effect on: cell growth or viability

N#Cc1ccc(NC(=S)NN=Cc2ccc([N+](=O)[O-])cc2)cc1
IC50 (72 h): 142 µg/mL

C[C@]12CCC(=O)C[C@@H]1CC[C@@H]1[C@@H]2CC[C@@]2(C)[C@H]1CC[C@]2(C)O
IC50 (MTT; 24 h): 27600 nM

CC(C)[C@]12O[C@H]1[C@@H]1O[C@]13[C@]1(O[C@H]1C[C@H]1C4=C(CC[C@@]13C)C(=O)OC4)[C@@H]2O
IC50 (thymidine uptake; 3 h): 41 nM

N#Cc1ccc(NC(=S)NN)cc1
IC50 (72 h): 11 µg/mL

CC[C@@]1(OC(=O)[C@@H](N)CCCCN)C(=O)OCc2c1cc1n(c2=O)Cc2cc3cc4c(cc3nc2-1)OCO4
IC50 (MTT): 24 nM

O=C(Cc1ccc2ccccc2c1)N[C@@H](Cc1ccccc1)C(=O)N[C@@H](Cc1ccccc1)C(=O)N[C@@H](Cc1ccc(OP(=O)(O)O)cc1)C(=O)O
IC50 (MTT; 48 h): > 500000 nM

CC[C@@]1(O)C(=O)OCc2c1cc1n(c2=O)Cc2cc3cc4c(cc3nc2-1)OCO4
IC50 (MTT; 72 h): 26 nM

COc1c2c(cc3c1OCO3)[C@]13C=C[C@H](OC)C[C@@H]1[N@](C2)C[C@H]3OC(=O)c1ccoc1
IC50 (WST-1; 48 h): > 10000 nM

[Cl-].[Cl-].[Co+2]
IC50 (MTT; 48 h): > 150000 nM

COc1ccc(C=NNC(=S)Nc2ccc(C#N)cc2)cc1
IC50 (72 h): 31 µg/mL

Nc1cc(Br)c(Br)cc1N
IC50 (72 h): 20000 nM

CC[C@@]1(OC(=O)Cc2c(C)n(C(=O)c3ccc(Cl)cc3)c3ccc(OC)cc23)C(=O)OCc2c1cc1n(c2=O)Cc2cc3cc4c(cc3nc2-1)OCO4
IC50 (MTT): 306 nM

N#Cc1ccc(NC(=S)NN=Cc2ccccc2)cc1
IC50 (72 h): 67 µg/mL

CC[C@@]1(OC(=O)[C@@H](N)C(C)C)C(=O)OCc2c1cc1n(c2=O)Cc2cc3cc4c(cc3nc2-1)OCO4
IC50 (MTT): 114 nM

COc1cc(C(=O)c2cc3c(-c4ccccc4)c(OC)ccc3o2)cc(OC)c1OC
IC50: 25000 nM

CC[C@@]1(OC(=O)[C@@H](N)Cc2ccccc2)C(=O)OCc2c1cc1n(c2=O)Cc2cc3cc4c(cc3nc2-1)OCO4
IC50 (MTT): 64 nM

Nc1cc(I)c(I)cc1N
IC50 (72 h): 15000 nM

CC[C@@]1(OC(=O)[C@H](C)N)C(=O)OCc2c1cc1n(c2=O)Cc2cc3cc4c(cc3nc2-1)OCO4
IC50 (MTT): 103 nM

N.N.[Cl][Pt][Cl]
IC50 (MTT; 24 h): 2330 nM
